One experiment addresses T1, Acetylcholinesterase (Rattus norvegicus, UniProt P37136).
T1 sequence (P37136 whole entry): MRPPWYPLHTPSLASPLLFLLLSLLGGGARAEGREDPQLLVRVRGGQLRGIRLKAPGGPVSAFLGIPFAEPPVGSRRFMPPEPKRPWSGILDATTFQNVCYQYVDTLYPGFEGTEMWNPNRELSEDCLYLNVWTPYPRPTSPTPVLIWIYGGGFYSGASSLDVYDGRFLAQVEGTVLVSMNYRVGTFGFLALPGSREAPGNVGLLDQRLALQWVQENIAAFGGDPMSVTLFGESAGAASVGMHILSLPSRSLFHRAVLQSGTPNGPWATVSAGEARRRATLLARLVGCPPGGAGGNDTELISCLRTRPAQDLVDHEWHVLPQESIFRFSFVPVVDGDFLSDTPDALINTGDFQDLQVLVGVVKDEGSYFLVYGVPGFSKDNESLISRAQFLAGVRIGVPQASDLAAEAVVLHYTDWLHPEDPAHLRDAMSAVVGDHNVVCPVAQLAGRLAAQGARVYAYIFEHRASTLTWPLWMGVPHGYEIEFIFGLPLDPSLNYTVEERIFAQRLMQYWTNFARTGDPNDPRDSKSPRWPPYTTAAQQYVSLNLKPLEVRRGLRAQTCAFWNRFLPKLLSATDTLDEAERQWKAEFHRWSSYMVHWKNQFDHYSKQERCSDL
Kind of experiment: Inhibitory concentration against rat brain acetylcholinesterase AChE. In a few lines: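 Adult Wistar rat cerebral cortex, stored frozen, homogenized 1:200 w/v in 25 mM phosphate pH 7.4, warmed 37 °C 5 min, spun 50000g 15 min at 4 °C; pellet resuspended as AChE-enriched fraction. Compound in PBS pH 7.4 with tritiated ACh (final 0.4 mM), 15 min at 37 °C; stopped with chloroacetic acid/NaCl/NaOH; ³H-acetate extracted into isoamyl alcohol/toluene, scintillation counted.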

Experiment [1] deals with Cholinesterases; ACHE & BCHE (Homo sapiens) (UniProt P06276+P22303). Kind of experiment: It is the ratio of IC50 for butyrl cholinesterase (BuChE ) to that of acetylcholinesterase (AChE). The format is protein assay. In a few lines:
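Ellman method, 0.1 M phosphate pH 8.0, 340 µM DTNB. AChE: human erythrocyte 0.035 unit/mL, 550 µM acetylthiocholine. BuChE: human serum 0.035 unit/mL, 550 µM butyrylthiocholine.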

Chain of Cholinesterases; ACHE & BCHE (Homo sapiens) (P06276 whole entry, looked up): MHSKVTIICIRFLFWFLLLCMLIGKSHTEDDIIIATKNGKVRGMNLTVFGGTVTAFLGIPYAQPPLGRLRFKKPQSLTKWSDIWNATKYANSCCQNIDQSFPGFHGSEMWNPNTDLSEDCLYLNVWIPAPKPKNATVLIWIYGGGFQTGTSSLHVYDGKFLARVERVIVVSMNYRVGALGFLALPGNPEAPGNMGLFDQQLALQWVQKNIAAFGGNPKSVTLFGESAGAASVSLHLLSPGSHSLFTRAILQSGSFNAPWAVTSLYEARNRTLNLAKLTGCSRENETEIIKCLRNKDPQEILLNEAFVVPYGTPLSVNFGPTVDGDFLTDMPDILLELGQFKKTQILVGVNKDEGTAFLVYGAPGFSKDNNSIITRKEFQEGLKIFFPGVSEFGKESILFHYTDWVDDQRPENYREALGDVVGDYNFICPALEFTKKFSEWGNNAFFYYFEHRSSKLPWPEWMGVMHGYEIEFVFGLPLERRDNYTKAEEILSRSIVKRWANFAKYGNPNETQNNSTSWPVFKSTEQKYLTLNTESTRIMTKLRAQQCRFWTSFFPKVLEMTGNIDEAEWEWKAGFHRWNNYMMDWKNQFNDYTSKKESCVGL
Chain of Cholinesterases; ACHE & BCHE (Homo sapiens) (P22303 whole entry, looked up): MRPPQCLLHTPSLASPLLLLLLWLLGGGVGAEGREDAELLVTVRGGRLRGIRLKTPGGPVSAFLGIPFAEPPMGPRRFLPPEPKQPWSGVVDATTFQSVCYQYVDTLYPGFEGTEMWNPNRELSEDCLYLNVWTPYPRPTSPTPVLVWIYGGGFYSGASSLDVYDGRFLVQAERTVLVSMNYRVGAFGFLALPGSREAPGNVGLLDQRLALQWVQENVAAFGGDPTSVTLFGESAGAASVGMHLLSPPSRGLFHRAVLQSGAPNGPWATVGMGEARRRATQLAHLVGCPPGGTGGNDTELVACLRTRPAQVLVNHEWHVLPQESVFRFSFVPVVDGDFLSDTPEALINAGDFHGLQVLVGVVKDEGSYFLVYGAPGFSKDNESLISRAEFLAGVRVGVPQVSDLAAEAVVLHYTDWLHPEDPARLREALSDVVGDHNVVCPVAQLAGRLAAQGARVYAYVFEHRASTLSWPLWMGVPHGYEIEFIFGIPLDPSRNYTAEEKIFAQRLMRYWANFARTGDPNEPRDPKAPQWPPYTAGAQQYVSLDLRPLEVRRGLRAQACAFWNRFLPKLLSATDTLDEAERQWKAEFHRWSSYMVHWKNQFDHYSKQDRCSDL

`CN(CCCOc1ccc2c(=O)c3ccccc3oc2c1)Cc1cccc(OC(=O)Nc2ccccc2)c1` registered an IC50 against Acetylcholinesterase above 1000 nM. Also, the Ratio in experiment [1] turned out to be 71.4.

With `CNC(=O)Oc1cccc(CN(C)CCCOc2ccc3c(=O)cc(-c4ccccc4)oc3c2)c1`, it took 0.6 nM to reach half-maximal inhibition against Acetylcholinesterase (IC50). The Ratio in experiment [1] turned out to be 8.2.

`CNC(=O)Oc1cccc(CN(C)CCCOc2ccc3ccc(=O)oc3c2)c1` returned a concentration for half-maximal inhibition (IC50) on Acetylcholinesterase of 1.5 nM. Besides, the Ratio in experiment [1] was found to be 0.6.

On Acetylcholinesterase, `CCCCNC(=O)Oc1cccc(CN(C)CCCOc2ccc3c(=O)c4cccnc4oc3c2)c1` returned an IC50 of 70 nM. For the same compound, the Ratio in experiment [1] amounted to 2.7.

On Acetylcholinesterase, `CNC(=O)Oc1cccc(CN(C)CCCCCOc2ccc3c(=O)c4ccccc4oc3c2)c1` gave an IC50 above 100 nM. For the same compound, the Ratio in experiment [1] came to 101.

The compound `CCCCCCCNC(=O)Oc1cccc(CN(C)CCCOc2ccc3ccc(=O)oc3c2)c1` yielded an IC50 on Acetylcholinesterase of 2 nM. In addition, in experiment [1], the Ratio stood at 5.
